Data from ChEMBL document CHEMBL1157061, “Polybioside, a neuroactive compound from the venom of the social wasp Polybia paulista” (J Nat Prod, 2010).
Calls of active or inactive are those of the source. No cut-off for these calls is given here.

How the values were obtained:
[1] = tested on: Rattus norvegicus; experiment: Neurotoxicity in Wistar rat assessed as localized diffuse piloerection around neck at 10 ng/kg, icv up to 10 mins; assay type: toxicity, organism-based; conditions: in vivo, icv_or_intrathecal, 1e-05 mg/kg
Method in brief: (§1)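 Adult male Wistar rats (250-300 g, acclimated one week) received 10 ng/kg ICV in 0.9% saline through a cannula placed about 2 h earlier. Behaviour was observed afterwards, including convulsions, piloerection and eye signs. Sensorimotor reflexes were scored by righting reflex and wire suspension test, with follow-up to recovery at 80 min.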

[2] = tested on: Brain; experiment: Neuronal activity in Wistar rat brain dorsal intermediate nucleus assessed as c-Fos-immunoreactive neurons at 0.1 ug/ul, icv after 2 hrs by immunohistochemistry analysis; assay type: functional, tissue-based
Method in brief: (§2)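 Adult male Wistar rats (250-300 g) were acclimated for one week and handled twice daily. An ICV cannula was placed about 2 h before dosing. Compound was given ICV in 10 µL 0.9% saline; saline-only controls (n = 3). After 2 h, rats were perfused with 4% formaldehyde (pH 9.5). Coronal 30 µm sections were stained with rabbit anti-c-Fos (1:5000, 18 h, RT), biotinylated goat anti-rabbit, ABC and DAB, with thionin counterstain. Immunoreactive cells were counted in fixed areas; Student's t-test, p<0.05.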

[3] = tested on: Brain; experiment: Neuronal activity in Wistar rat brain dorsomedial hyphalamic nucleus assessed as c-Fos-immunoreactive neurons at 0.1 ug/ul, icv after 2 hrs by immunohistochemistry analysis; assay type: functional, tissue-based; method in brief: as §2
[4] = tested on: Hippocampus; experiment: Neuronal activity in Wistar rat brain hippocampus assessed as c-Fos-immunoreactive neurons at 0.1 ug/ul, icv after 2 hrs by immunohistochemistry analysis; assay type: functional, tissue-based; method in brief: as §2
[5] = tested on: Rattus norvegicus; experiment: Neurotoxicity in Wistar rat assessed as localized diffuse piloerection on head at 10 ng/kg, icv up to 10 mins; assay type: toxicity, organism-based; conditions: in vivo, icv_or_intrathecal, 1e-05 mg/kg; method in brief: as §1
[6] = tested on: Rattus norvegicus; experiment: Neurotoxicity in Wistar rat assessed as convulsion at 10 ng/kg, icv after 5 mins; assay type: toxicity, organism-based; conditions: in vivo, icv_or_intrathecal, 1e-05 mg/kg; method in brief: as §1
[7] = tested on: Rattus norvegicus; experiment: Neuronal activity in Wistar rat brain piriform cortex assessed as c-Fos-immunoreactive neurons at 0.1 ug/ul, icv after 2 hrs by immunohistochemistry analysis; assay type: functional, tissue-based; method in brief: as §2
[8] = tested on: Rattus norvegicus; experiment: Neurotoxicity in Wistar rat at 100 ng/kg, iv; assay type: toxicity, organism-based; conditions: in vivo, 0.0001 mg/kg
Method in brief: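 Given peripherally at 100 ng/kg through an intravenous catheter placed in Wistar rats anaesthetised with chloral hydrate (7%, 350 mg/kg ip), to test passage across the blood-brain barrier; behaviour was then observed.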

[9] = tested on: Hypothalamus; experiment: Neuronal activity in Wistar rat brain paraventricular nucleus of hypothalamus assessed as c-Fos-immunoreactive neurons at 0.1 ug/ul, icv after 2 hrs by immunohistochemistry analysis; assay type: functional, tissue-based; method in brief: as §2
[10] = tested on: Brain; experiment: Neuronal activity in Wistar rat brain reuniens nucleus assessed as c-Fos-immunoreactive neurons at 0.1 ug/ul, icv after 2 hrs by immunohistochemistry analysis; assay type: functional, tissue-based; method in brief: as §2
[11] = tested on: Rattus norvegicus; experiment: Neuronal activity in Wistar rat brain lateral septal nucleus dorsal assessed as c-Fos-immunoreactive neurons at 0.1 ug/ul, icv after 2 hrs by immunohistochemistry analysis; assay type: functional, tissue-based; method in brief: as §2
[12] = tested on: Rattus norvegicus; experiment: Neurotoxicity in Wistar rat assessed as partial closing of eyelids with porphyrin accumulation at 10 ng/kg, icv after 10 mins up to 30 mins; assay type: toxicity, organism-based, Eyelid; conditions: in vivo, icv_or_intrathecal, 1e-05 mg/kg; method in brief: as §1
[13] = tested on: Rattus norvegicus; experiment: Neurotoxicity in Wistar rat assessed as loss of sensor motor reflexes at 10 ng/kg, icv after 30 mins by wire suspension test; assay type: toxicity, organism-based; conditions: in vivo, icv_or_intrathecal, 1e-05 mg/kg, 0.5 h; method in brief: as §1
[14] = tested on: Rattus norvegicus; experiment: Neuronal activity in Wistar rat brain rhomboid nucleus assessed as c-Fos-immunoreactive neurons at 0.1 ug/ul, icv after 2 hrs by immunohistochemistry analysis; assay type: functional, tissue-based; conditions: Rhomboidal nucleus; method in brief: as §2
[15] = tested on: Rattus norvegicus; experiment: Neurotoxicity in Wistar rat assessed as tonic clonic crises at 10 ng/kg, icv up to 10 mins; assay type: toxicity, organism-based; conditions: in vivo, icv_or_intrathecal, 1e-05 mg/kg; method in brief: as §1
[16] = tested on: Brain; experiment: Neuronal activity in Wistar rat brain anterior hyphalamic area assessed as c-Fos-immunoreactive neurons at 0.1 ug/ul, icv after 2 hrs by immunohistochemistry analysis; assay type: functional, tissue-based; method in brief: as §2
[17] = tested on: Thalamus; experiment: Neuronal activity in Wistar rat brain paraventricular nucleus of thalamus assessed as c-Fos-immunoreactive neurons at 0.1 ug/ul, icv after 2 hrs by immunohistochemistry analysis; assay type: functional, tissue-based; method in brief: as §2

N=C(CCc1c[nH]cn1)O[C@H]1O[C@H](CO)[C@@H](O)[C@H](O)[C@H]1O [POLYBIOSIDE]
Activity [1]: Toxic
Activity [2]: Active
Activity [3]: Active
Activity [4]: Active
Activity [5]: Toxic
Activity [6]: Toxic
Activity [7]: Active
Activity [8]: Toxic
Activity [9]: Active
Activity [10]: Active
Activity [11]: Active
Activity [12]: Toxic
Activity [13]: Toxic
Activity [14]: Active
Activity [15]: Toxic
Activity [16]: Active
Activity [17]: Active
